# Experimental data: ChEMBL document CHEMBL1275449, “Potent in vitro antifungal activities of naturally occurring acetylenic acids” (Antimicrob Agents Chemother, 2008)
# pIC50: −log10 of the molar value.
# Columns and labels:
# Nakaseomyces glabratus = assay: Antifungal activity against Candida glabrata ATCC 90030 after 48 hrs by CLSI methodCandida glabrata; format: functional, organism-based; conditions: ATCC 90030, 48 h
# Summary of the method: (§1)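 Candida inocula came from 24–72-h SD agar colonies suspended in saline. They were diluted by OD630 standard curve into RPMI 1640 (0.2% dextrose, 0.03% glutamine, 0.165 M MOPS, pH 7.0) to 1.5 × 10³ CFU/ml. Compounds were run as 11 twofold dilutions in 20% DMSO-saline, in duplicate, at 35°C for 48 h, with OD530 read before and after. Percent growth at the top concentration, IC50, MIC, and MFC (SD agar plating) were derived.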
# SK-MEL = assay: Cytotoxicity against human SK-MEL cells up to 32 uM by neutral red method; format: cell-based
# Summary of the method: (§2)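 Neutral red uptake cytotoxicity, top concentration 32 μM.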
# Trichophyton rubrum [1] = assay: Antifungal activity against Trichophyton rubrum ATCC MYA-4438 by CLSI method; format: functional, organism-based
# Summary of the method: (§3)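 Growth scraped from 1- to 6-week-old potato dextrose slants and filtered through Miracloth. Diluted in 5% Alamar blue-RPMI 1640 (MOPS pH 7.0) to 2.7 × 10⁴ CFU/ml. Eleven twofold dilutions in duplicate. Fluorescence at 544 nm excitation/590 nm emission read before and after 35°C, 5 days. IC50 fitted from percent growth. MIC taken as no detectable growth; MFC from clear or blue wells plated on PD agar.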
# BT-549 = assay: Cytotoxicity against human BT549 cells up to 32 uM by neutral red method; format: cell-based; summary of the method: as §2
# Trichophyton rubrum [2] = assay: Antifungal activity against Trichophyton rubrum ATCC 10218 by CLSI method; format: functional, organism-based; summary of the method: as §3
# Candida albicans [3] = assay: Antifungal activity against Candida albicans ATCC 90028 after 48 hrs by CLSI method; format: functional, organism-based; conditions: ATCC 90028, 48 h
# Summary of the method: (§4)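 CLSI broth microdilution. Colonies from 24–72 h SD agar suspended in saline and sized by OD630 standard curve. Inoculum 1.5 × 10³ CFU/ml (final) in RPMI 1640 (0.2% dextrose, 0.03% glutamine, 0.165 M MOPS, pH 7.0). Twofold dilutions (11 levels) from 20% DMSO-saline, in duplicate. 35°C for 48 h, OD530 read before and after. IC50 fitted from % growth. MIC: no detectable growth. MFC: subculture onto SD agar.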
# Aspergillus niger = assay: Antifungal activity against Aspergillus niger ATCC 16404 after 48 h by CLSI method; conditions: ATCC 16404, 48 h
# Candida albicans [4] = assay: Antifungal activity against Candida albicans ATCC 14053 after 48 hrs by CLSI method; format: functional, organism-based; conditions: ATCC 14053, 48 h; summary of the method: as §4
# Aspergillus fumigatus [5] = assay: Antifungal activity against Aspergillus fumigatus ATCC 204305 after 48 h by CLSI method; conditions: ATCC 204305, 48 h
# Cryptococcus neoformans [6] = assay: Antifungal activity against Cryptococcus neoformans ATCC 90113 after 72 hrs by CLSI method; format: functional, organism-based; conditions: ATCC 90113, 72 h
# Summary of the method: (§5)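 SD broth replaced RPMI because growth in RPMI was poor; other CLSI conditions were kept. Inoculum was 1.5 × 10³ CFU/ml from colonies on SD agar, checked by plating. Twofold serial dilutions (11 concentrations) in 20% DMSO-saline were tested in duplicate. OD530 was read before and after incubation at 35°C for 72 h. Percent growth gave IC50; the MIC is the lowest concentration with no detectable growth.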
# Vero = assay: Cytotoxicity against African green monkey Vero cells up to 32 uM by neutral red method; format: cell-based; conditions: chlorocebus sabaeus; summary of the method: as §2
# Pichia kudriavzevii = assay: Antifungal activity against Candida krusei ATCC 6258 after 48 hrs by CLSI method; format: functional, organism-based; conditions: ATCC 6258, 48 h; summary of the method: as §1
# Candida albicans [7] = assay: Antifungal activity against Fluconazole resistant Candida albicans clinical isolate 17 after 48 hrs by CLSI method; format: functional, organism-based; summary of the method: as §4
# [8] = test system: Trichophyton mentagrophytes; assay: Antifungal activity against Trichophyton mentagrophytes ATCC MYA-4439 by CLSI method; format: functional, organism-based; summary of the method: as §3
# KB = assay: Cytotoxicity against human KB cells up to 32 uM by neutral red method; format: cell-based; summary of the method: as §2
# [9] = test system: Trichophyton mentagrophytes; assay: Antifungal activity against Trichophyton mentagrophytes ATCC 9533 by CLSI method; format: functional, organism-based; summary of the method: as §3
# Candida albicans [10] = assay: Antifungal activity against Fluconazole resistant Candida albicans clinical isolate 1 after 48 hrs by CLSI method; format: functional, organism-based; summary of the method: as §4
# LLC-PK1 = assay: Cytotoxicity against pig LLC-PK1 cells up to 32 uM by neutral red method; format: cell-based, Sus scrofa; summary of the method: as §2
# SK-OV-3 = assay: Cytotoxicity against human SKOV3 cells up to 32 uM by neutral red method; format: cell-based; summary of the method: as §2
# Candida albicans [11] = assay: Antifungal activity against Candida albicans ATCC 32354 after 48 hrs by CLSI method; format: functional, organism-based; conditions: ATCC 32354, 48 h; summary of the method: as §4
# Candida albicans [12] = assay: Antifungal activity against Candida albicans ATCC 60193 after 48 hrs by CLSI method; format: functional, organism-based; conditions: ATCC 60193, 48 h; summary of the method: as §4
# Candida tropicalis = assay: Antifungal activity against Candida tropicalis ATCC 750 after 48 hrs by CLSI method; format: functional, organism-based; conditions: ATCC 750, 48 h
# Summary of the method: (§6)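 Yeast suspensions made from 3-5 colonies off 24-72 h SD agar plates in saline. They were diluted by OD630 standard curve in RPMI 1640 (0.2% dextrose, 0.03% glutamine, 0.165 M MOPS, pH 7.0) to 1.5 × 10³ CFU/ml. Twofold dilutions (11 concentrations, 20% DMSO-saline) run in duplicate. OD530 read before and after 35°C, 48 h. Line values are top test concentrations; no-growth endpoints give MIC/MFC.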
# Cryptococcus neoformans [13] = assay: Antifungal activity against Cryptococcus neoformans ATCC 66031 after 72 hrs by CLSI method; format: functional, organism-based; conditions: ATCC 66031, 72 h; summary of the method: as §5
# Candida albicans [14] = assay: Antifungal activity against Candida albicans ATCC 200955 after 48 hrs by CLSI method; format: functional, organism-based; conditions: ATCC 200955, 48 h; summary of the method: as §4
# Aspergillus fumigatus [15] = assay: Antifungal activity against Aspergillus fumigatus ATCC 90906 after 48 h by CLSI method; conditions: ATCC 90906, 48 h
# Aspergillus flavus = assay: Antifungal activity against Aspergillus flavus ATCC 204304 after 48 h by CLSI method; conditions: ATCC 204304, 48 h
# Candida parapsilosis = assay: Antifungal activity against Candida parapsilosis ATCC 22019 after 48 hrs by CLSI method; format: functional, organism-based; conditions: Lodderomyces parapsilosis, ATCC 22019, 48 h; summary of the method: as §6
smiles,measurement,setting,value
CCCCCCCCCCC#CCCCCC(=O)O,pIC50,Nakaseomyces glabratus,< 3.73
same,Activity,SK-MEL,Non-toxic
same,pIC50,Trichophyton rubrum [1],5.39
same,MIC,Trichophyton rubrum [1],29.3 µM
same,Activity,BT-549,Non-toxic
same,pIC50,Trichophyton rubrum [2],5.19
same,MFC,Trichophyton rubrum [2],23.5 µM
same,MIC,Trichophyton rubrum [2],17.6 µM
same,pIC50,Candida albicans [3],4.02
same,pIC50,Aspergillus niger,< 3.73
same,pIC50,Candida albicans [4],< 3.73
same,pIC50,Aspergillus fumigatus [5],4.44
same,MIC,Aspergillus fumigatus [5],141 µM
same,pIC50,Cryptococcus neoformans [6],< 3.73
same,Activity,Vero,Non-toxic
same,pIC50,Pichia kudriavzevii,5.72
same,MIC,Pichia kudriavzevii,4.4 µM
same,pIC50,Candida albicans [7],4.73
same,MIC,Candida albicans [7],70.4 µM
same,pIC50,[8],5.52
same,MFC,[8],5.9 µM
same,MIC,[8],5.9 µM
same,Activity,KB,Non-toxic
same,pIC50,[9],5.43
same,MFC,[9],11.7 µM
same,MIC,[9],7.3 µM
same,pIC50,Candida albicans [10],4.09
same,Activity,LLC-PK1,Non-toxic
same,Activity,SK-OV-3,Non-toxic
same,pIC50,Candida albicans [11],3.73
same,pIC50,Candida albicans [12],3.82
same,pIC50,Candida tropicalis,4.31
same,pIC50,Cryptococcus neoformans [13],5.92
same,MIC,Cryptococcus neoformans [13],188 µM
same,pIC50,Candida albicans [14],4.18
CCCCCCCCCCCCC#CCCCCC(=O)O [6-NONADECYNOIC ACID],pIC50,Aspergillus fumigatus [15],5.85
same,MIC,Aspergillus fumigatus [15],6.6 µM
same,Activity,SK-MEL,Non-toxic
same,pIC50,Trichophyton rubrum [1],6.22
same,MIC,Trichophyton rubrum [1],3.3 µM
same,Activity,BT-549,Non-toxic
same,pIC50,Trichophyton rubrum [2],6.00
same,MFC,Trichophyton rubrum [2],5.3 µM
same,MIC,Trichophyton rubrum [2],2 µM
same,pIC50,Candida albicans [3],5.89
same,MIC,Candida albicans [3],2.7 µM
same,pIC50,Candida albicans [4],6.10
same,MFC,Candida albicans [4],2.7 µM
same,MIC,Candida albicans [4],1.3 µM
same,pIC50,Aspergillus fumigatus [5],5.96
same,MIC,Aspergillus fumigatus [5],2.7 µM
same,Activity,Vero,Non-toxic
same,pIC50,Pichia kudriavzevii,5.39
same,MIC,Pichia kudriavzevii,10.6 µM
same,pIC50,Candida albicans [7],5.82
same,MIC,Candida albicans [7],8 µM
same,pIC50,[8],6.40
same,MFC,[8],0.7 µM
same,MIC,[8],0.7 µM
same,Activity,KB,Non-toxic
same,pIC50,[9],6.05
same,MFC,[9],2.7 µM
same,MIC,[9],2 µM
same,MIC,Candida albicans [10],2.7 µM
same,Activity,LLC-PK1,Non-toxic
same,Activity,SK-OV-3,Non-toxic
same,pIC50,Candida albicans [11],5.80
same,MIC,Candida albicans [11],8 µM
same,pIC50,Candida albicans [12],5.80
same,MIC,Candida albicans [12],2.7 µM
same,pIC50,Candida tropicalis,5.28
same,pIC50,Cryptococcus neoformans [13],5.96
same,pIC50,Candida albicans [14],6.05
same,MIC,Candida albicans [14],1.3 µM
CC(=O)N1CCN(c2ccc(OCC3COC(Cn4ccnc4)(c4ccc(Cl)cc4Cl)O3)cc2)CC1 (configuration not stated) [KETOCONAZOLE],pIC50,Nakaseomyces glabratus,6.15
same,MIC,Nakaseomyces glabratus,4.7 µM
same,pIC50,Aspergillus fumigatus [15],5.49
same,MIC,Aspergillus fumigatus [15],7.1 µM
same,pIC50,Aspergillus flavus,5.55
same,MIC,Aspergillus flavus,4.7 µM
same,pIC50,Trichophyton rubrum [1],8.00
same,MIC,Trichophyton rubrum [1],0.08 µM
same,pIC50,Trichophyton rubrum [2],7.70
same,MIC,Trichophyton rubrum [2],0.04 µM
same,pIC50,Candida albicans [3],> 8.00
same,MIC,Candida albicans [3],0.01 µM
same,pIC50,Aspergillus niger,5.22
same,MIC,Aspergillus niger,9.4 µM
same,pIC50,Candida albicans [4],8.00
same,MIC,Candida albicans [4],0.02 µM
same,pIC50,Aspergillus fumigatus [5],5.57
same,MIC,Aspergillus fumigatus [5],4.7 µM
same,pIC50,Cryptococcus neoformans [6],7.00
same,MFC,Cryptococcus neoformans [6],1.2 µM
same,MIC,Cryptococcus neoformans [6],0.3 µM
same,pIC50,Pichia kudriavzevii,6.40
same,MIC,Pichia kudriavzevii,1.1 µM
same,pIC50,Candida albicans [7],6.52
same,pIC50,[8],7.00
same,MIC,[8],0.7 µM
same,pIC50,[9],6.70
same,MIC,[9],0.4 µM
same,pIC50,Candida albicans [10],> 8.00
same,MIC,Candida albicans [10],0.1 µM
same,pIC50,Candida albicans [11],8.00
same,MIC,Candida albicans [11],0.03 µM
same,pIC50,Candida albicans [12],8.00
same,MIC,Candida albicans [12],0.02 µM
same,pIC50,Candida tropicalis,7.40
same,MIC,Candida tropicalis,0.19 µM
same,pIC50,Candida parapsilosis,7.40
same,MIC,Candida parapsilosis,0.13 µM
same,pIC50,Cryptococcus neoformans [13],7.70
same,MFC,Cryptococcus neoformans [13],0.59 µM
same,MIC,Cryptococcus neoformans [13],0.15 µM
same,pIC50,Candida albicans [14],> 8.00
same,MIC,Candida albicans [14],0.01 µM
